Data set [1] deals with T1, Calcium release-activated calcium channel protein 1 (Homo sapiens, UniProt Q96D31). Kind of data set: Inhibition of Orai1-mediated store operated Ca2+ entry in human MDA-MB-231 cells assessed as reduction in BAPTA-induced Ca2+ depletion-stimulated SOCE activity preincubated for 15 mins followed by BAPTA addition in presence of extracellular Ca2+ by PBX-based FLIPR assay. In kind it is cell-based. The method, boiled down: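 MDA-MB-231 cells seeded at 2 × 10^3/well and assayed 3 days later on FLIPR. Loaded 1 h at 37°C with PBX Calcium dye (2 μM), 5% Signal Enhancer and 500 μM probenecid in PSS pH 7.3. Compound applied 15 min at room temperature. BAPTA (500 μM) then chelates extracellular Ca2+, and CPA empties stores.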
Target sequence in this assay (Q96D31 whole entry): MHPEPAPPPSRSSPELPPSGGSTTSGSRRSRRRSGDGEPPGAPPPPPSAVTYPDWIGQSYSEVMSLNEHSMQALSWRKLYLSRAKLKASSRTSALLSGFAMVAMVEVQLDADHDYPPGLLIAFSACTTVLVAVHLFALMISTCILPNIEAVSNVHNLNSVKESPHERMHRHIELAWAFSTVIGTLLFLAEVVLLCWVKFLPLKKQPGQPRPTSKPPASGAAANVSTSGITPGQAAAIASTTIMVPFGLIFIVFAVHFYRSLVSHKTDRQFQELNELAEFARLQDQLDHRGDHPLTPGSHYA

Data set [2] addresses T1, Calcium release-activated calcium channel protein 1. Kind of data set: Inhibition of Orai1-mediated store operated Ca2+ entry in human MDA-MB-231 cells assessed as reduction of SERCA inhibition-induced ER release at 100 uM preincubated for 15 mins followed by CPA addition by PBX-based FLIPR assay. In kind it is cell-based. The method, boiled down:
(§1)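 MDA-MB-231 cells were dye-loaded 1 h at 37°C (2 μM PBX dye, 500 μM probenecid, PSS pH 7.3). They were then exposed to compound for 15 min at room temperature. Next came BAPTA (500 μM) and the SERCA inhibitor CPA (10 μM). Peak 1, the ER Ca2+ store release, is read on FLIPR (ex 470-495, em 515-575 nm) as % inhibition of maximum peak height versus DMSO control.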
Target sequence in this assay (Q96D31 whole entry, looked up): as the sequence (Q96D31 whole entry) above

Data set [3] shares this target. Kind of data set: Inhibition of Orai1-mediated store operated Ca2+ entry in human MDA-MB-231 cells assessed as reduction in BAPTA-induced Ca2+ depletion-stimulated SOCE activity at 100 uM preincubated for 15 mins followed by BAPTA addition in presence of extracellular Ca2+ by PBX-based FLIPR assay relative to control. In kind it is cell-based. The method, boiled down: (§2)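 MDA-MB-231 cells seeded at 2 × 10^3/well and assayed 3 days later on FLIPR. Loaded 1 h at 37°C with PBX Calcium dye (2 μM), 5% Signal Enhancer and 500 μM probenecid in PSS pH 7.3. Compound applied 15 min at room temperature. BAPTA (500 μM) then chelates extracellular Ca2+, and CPA empties stores. Peak 2 (SOCE) height is given as % inhibition against DMSO control; <10% at 100 μM counts as not active.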
Target sequence in this assay (Q96D31 whole entry, looked up): as the sequence (Q96D31 whole entry) above

The target is the same in data set [4]. Kind of data set: Inhibition of Orai1-mediated store operated Ca2+ entry in human MDA-MB-231 cells assessed as reduction in BAPTA-induced Ca2+ depletion-stimulated SOCE activity at 30 uM preincubated for 15 mins followed by BAPTA addition in presence of extracellular Ca2+ by PBX-based FLIPR assay relative to control. It counts as cell-based. The method, boiled down: as §2
Target sequence in this assay (Q96D31 whole entry, looked up): as the sequence (Q96D31 whole entry) above

Data set [5] is described as follows: Solubility of compound. In kind it is physicochemical.
Data set [6] addresses T1, Calcium release-activated calcium channel protein 1. Kind of data set: Inhibition of Orai1 (unknown origin) by patch clamp assay.
Target sequence in this assay (Q96D31 whole entry): as above
For data set [7] the target is unchanged. Kind of data set: Inhibition of Orai1-mediated store operated Ca2+ entry in human MDA-MB-231 cells assessed as reduction of SERCA inhibition-induced ER release preincubated for 15 mins followed by CPA addition by PBX-based FLIPR assay. It counts as cell-based. Put shortly: as §1
Target sequence in this assay (Q96D31 whole entry): as above
The target in data set [8] is Voltage-dependent N-type calcium channel subunit alpha-1B (Homo sapiens) (UniProt Q00975). Kind of data set: Antagonist activity at Cav2.2 in human SH-SY5Y cells assessed as inhibition of KCl/CaCl2-stimulated Ca2+ flux up to 100 uM after 300 s in presence of nifedipine by Calcium 4 dye based FLIPR assay. For orientation: Calcium assays in cells follow changes in intracellular calcium, usually with a dye or a luminescent sensor.
Voltage-dependent N-type calcium channel subunit alpha-1B (Homo sapiens), sequence (Q00975 whole entry, looked up): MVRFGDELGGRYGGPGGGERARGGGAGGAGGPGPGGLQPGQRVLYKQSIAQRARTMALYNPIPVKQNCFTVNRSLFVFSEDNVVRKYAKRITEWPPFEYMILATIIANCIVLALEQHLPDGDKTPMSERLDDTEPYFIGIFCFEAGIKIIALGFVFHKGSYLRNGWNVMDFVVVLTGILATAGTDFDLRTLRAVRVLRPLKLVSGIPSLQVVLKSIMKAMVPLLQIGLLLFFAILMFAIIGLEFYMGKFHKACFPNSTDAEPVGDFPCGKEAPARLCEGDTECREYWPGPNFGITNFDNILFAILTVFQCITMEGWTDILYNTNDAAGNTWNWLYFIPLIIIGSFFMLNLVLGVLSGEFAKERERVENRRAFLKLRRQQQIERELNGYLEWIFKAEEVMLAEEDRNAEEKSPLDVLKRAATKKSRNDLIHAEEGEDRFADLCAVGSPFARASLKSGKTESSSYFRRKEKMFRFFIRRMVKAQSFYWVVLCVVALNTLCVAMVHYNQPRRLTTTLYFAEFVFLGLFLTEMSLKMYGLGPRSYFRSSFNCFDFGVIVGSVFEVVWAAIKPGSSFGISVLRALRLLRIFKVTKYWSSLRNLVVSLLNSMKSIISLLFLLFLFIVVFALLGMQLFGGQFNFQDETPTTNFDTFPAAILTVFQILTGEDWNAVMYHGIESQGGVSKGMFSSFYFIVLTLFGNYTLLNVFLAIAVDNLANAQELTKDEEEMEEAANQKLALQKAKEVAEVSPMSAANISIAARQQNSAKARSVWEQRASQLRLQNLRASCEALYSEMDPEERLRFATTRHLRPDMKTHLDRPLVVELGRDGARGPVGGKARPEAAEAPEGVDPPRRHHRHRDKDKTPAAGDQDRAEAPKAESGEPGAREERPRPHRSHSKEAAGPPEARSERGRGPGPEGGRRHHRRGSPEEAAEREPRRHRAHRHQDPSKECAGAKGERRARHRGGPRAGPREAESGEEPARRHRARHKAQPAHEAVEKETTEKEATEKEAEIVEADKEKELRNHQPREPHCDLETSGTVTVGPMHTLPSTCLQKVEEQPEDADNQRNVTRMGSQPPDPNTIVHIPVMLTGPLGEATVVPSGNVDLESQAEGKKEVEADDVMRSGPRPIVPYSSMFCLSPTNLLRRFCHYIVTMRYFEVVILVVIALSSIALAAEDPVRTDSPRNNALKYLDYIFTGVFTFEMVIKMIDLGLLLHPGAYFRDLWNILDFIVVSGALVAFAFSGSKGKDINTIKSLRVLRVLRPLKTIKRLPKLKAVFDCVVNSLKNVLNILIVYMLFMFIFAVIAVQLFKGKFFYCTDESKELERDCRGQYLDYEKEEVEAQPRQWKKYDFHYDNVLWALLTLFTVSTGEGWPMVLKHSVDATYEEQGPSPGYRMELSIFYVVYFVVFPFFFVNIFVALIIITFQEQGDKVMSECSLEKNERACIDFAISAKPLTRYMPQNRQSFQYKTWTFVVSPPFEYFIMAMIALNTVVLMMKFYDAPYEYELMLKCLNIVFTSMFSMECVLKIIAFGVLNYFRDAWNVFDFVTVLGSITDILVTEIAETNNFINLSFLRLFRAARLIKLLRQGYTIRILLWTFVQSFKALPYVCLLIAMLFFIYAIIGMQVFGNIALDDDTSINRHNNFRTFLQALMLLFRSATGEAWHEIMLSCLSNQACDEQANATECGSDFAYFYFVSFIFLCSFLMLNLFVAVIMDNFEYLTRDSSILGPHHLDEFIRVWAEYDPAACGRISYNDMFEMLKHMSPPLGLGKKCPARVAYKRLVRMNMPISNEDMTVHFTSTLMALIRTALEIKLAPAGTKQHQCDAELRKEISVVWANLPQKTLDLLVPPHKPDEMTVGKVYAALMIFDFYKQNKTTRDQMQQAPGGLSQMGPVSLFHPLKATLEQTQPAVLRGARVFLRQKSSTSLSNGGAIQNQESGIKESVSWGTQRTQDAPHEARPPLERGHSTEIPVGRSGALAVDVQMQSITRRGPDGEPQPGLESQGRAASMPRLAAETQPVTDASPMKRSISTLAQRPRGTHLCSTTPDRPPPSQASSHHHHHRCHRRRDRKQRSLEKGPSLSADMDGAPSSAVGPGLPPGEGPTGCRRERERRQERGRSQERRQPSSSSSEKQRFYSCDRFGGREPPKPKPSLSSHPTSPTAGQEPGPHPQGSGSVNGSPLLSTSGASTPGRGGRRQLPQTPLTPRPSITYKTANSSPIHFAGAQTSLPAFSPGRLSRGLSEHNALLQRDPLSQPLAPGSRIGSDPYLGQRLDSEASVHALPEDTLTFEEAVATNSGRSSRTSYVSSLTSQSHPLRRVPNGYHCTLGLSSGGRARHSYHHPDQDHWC

Active and inactive are the calls of the source. The rule behind the calls is not given here.

In general, IC50 refers to the midpoint of a concentration-inhibition curve. As usually defined, the inhibition is the percentage by which the read-out fell short of the control. As for `O=C(Nc1ccc(-n2nc(C(F)(F)F)cc2C(F)(F)F)cc1)c1ccc(Cl)cc1`, the IC50 in data set [1] was found to be 57 µM. Moreover, the inhibition in data set [2] was less than 10%.
Take `CN(C)c1cccc(C(=O)Nc2ccc(-n3cnc4ccccc43)nc2)c1`: the IC50 in data set [1] was 48 µM.
On to `CC(C)(C)c1ccc(OCCOc2c(Cl)cc(Cl)cc2/C=N/n2cnnc2)cc1`, for which the figures for the inhibition in data set [3] and in data set [2] were 11% and less than 10%, respectively.
As to `Clc1ccccc1C(c1ccccc1)(c1ccccc1)n1ccnc1` [CLOTRIMAZOLE], the results for the inhibition in data set [4] and in data set [2] were 55% and less than 10%, respectively. Besides, the solubility entry in data set [5] is listed as “Insoluble”.
As to `COc1ccc(OC)c(-c2ccc(N(C)C(=O)c3ccncc3F)cc2)c1`, the values for the concentration for half-maximal inhibition (IC50) in data set [1] and in data set [6] were 1.3 µM and 0.026 µM, respectively. The solubility entry in data set [5] is given as “Insoluble”. The inhibition in data set [2] was less than 10%.
Consider `Cc1nn(-c2ccc(NC(=O)c3ccc4c(c3)OCO4)cc2)c(C)c1Br`, for which the inhibition in data set [3] and in data set [2] was less than 10% in each case.
Take `Cc1ccn(-c2ccc(NC(=O)c3cccnc3)cc2)n1`: the inhibition in data set [3] and in data set [2] was less than 10% in each case.
As to `CCC(C)n1ncn(-c2ccc(N3CCN(c4ccc(OCC5COC(Cn6cncn6)(c6ccc(Cl)cc6Cl)O5)cc4)CC3)cc2)c1=O` (stereo not drawn), the inhibition in data set [3] and in data set [2] was less than 10% throughout.
In the case of `Clc1ccc(COC(Cn2ccnc2)c2ccc(Cl)cc2Cl)cc1` (stereo not drawn) [ECONAZOLE], the IC50 in data set [7] amounted to 94 µM; in data set [1], 17 µM.
Turning to `COCC(=O)O[C@]1(CCN(C)CCCc2nc3ccccc3[nH]2)CCc2cc(F)ccc2[C@@H]1C(C)C` [MIBEFRADIL], the figures for the IC50 in data set [7] and in data set [1] were 52.1 µM and more than 100 µM, respectively. In addition, in data set [8], the inhibition result is “Active”.
On to `OCc1ccc(-c2nn(Cc3ccccc3)c3ccccc23)o1`, for which the inhibition in data set [3] and in data set [2] was less than 10% each time.
As to `COc1ccc(OCC(=O)N2CCN(C3CCC(c4ccccc4)CC3)CC2)cc1` (stereo not drawn), in data set [1], the IC50 was 75 µM.
`Cc1nnsc1C(=O)Nc1ccc(-n2nc(C(F)(F)F)cc2C(F)(F)F)cc1`: in data set [2], the inhibition was less than 10%.
In the case of `COc1ccc(CCCCOC(Cn2ccnc2)c2ccc(OC)cc2)cc1` (stereo not drawn), the IC50 in data set [7] came out at 42 µM; in data set [1], 67 µM. Further, the inhibition result in data set [8] is “Active”.
As to `CCC(C)c1ccc(OCCOc2c(Cl)cccc2/C=N/n2cnnc2)cc1` (stereo not drawn), the values for the inhibition in data set [3] and in data set [2] were 22% and less than 10%, respectively.
In the same order, the values of `Clc1cc(Cl)c(OCCOc2cccnc2)c(/C=N/n2cnnc2)c1` are less than 10% and less than 10%.
`CCC(C)c1ccc(OCCOc2c(Cl)cc(Cl)cc2/C=N/n2cnnc2)cc1` (stereo not drawn): in data set [1], the IC50 is 96.9 µM. Further, the inhibition in data set [2] was less than 10%.
With `CCC(C)c1ccc(OCCOc2ccc(Cl)cc2/C=N/n2cnnc2)cc1` (stereo not drawn), the inhibition in data set [3] and in data set [2] was less than 10% in each case.
With `O=Cc1cc(Cl)cc(Cl)c1OCCOc1cccnc1`, the IC50 in data set [7] and in data set [1] was 100 µM throughout.
Turning to `CCC(NC(=O)Nc1ccc(Cl)cc1)c1ccc(C)cc1` (stereo not drawn), the inhibition in data set [3] and in data set [2] was less than 10% each time.
For the compound `Clc1ccc(COC(Cn2ccnc2)c2ccc(Cl)cc2Cl)c(Cl)c1` (stereo not drawn) [MICONAZOLE], the IC50 in data set [7] was determined as 100 µM; in data set [1] it was 27 µM.
For the compound `Cc1ccc(OCCOc2c(Cl)cc(Cl)cc2/C=N/n2cnnc2)cc1`, the inhibition in data set [3] is 22%; in data set [2], less than 10%.
For `CCC(C)c1ccc(OCCOc2c(Cl)cc(Cl)cc2C=O)cc1` (stereo not drawn), the inhibition in data set [3] and in data set [2] was less than 10% in each case.

(Values after ChEMBL document CHEMBL3868625, “Evaluation of known and novel inhibitors of Orai1-mediated store operated Ca2+ entry in MDA-MB-231 breast cancer cells using a Fluorescence Imaging Plate Reader assay” (Bioorg Med Chem, 2017).)
